Experiments:
[1] = Induction of HNO release per mol of compound in 0.6 mL MeOH and 0.2 mL of 1 M NaOH after 2 hr by gas chromatographic analysis; type: physicochemical
In short: (§1)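 HNO measured indirectly as N2O under anaerobic conditions: compound at 50 mM in 0.6 mL MeOH plus 0.2 mL 1 M NaOH; headspace (0.25 mL) injected at 2 and 24 h onto GC with thermal conductivity detector and Porapak Q column. % based on 2 mol HNO per mol N2O; mean of three experiments.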

[2] = Induction of HNO release per mol of compound in 0.6 mL MeOH and 0.2 mL of 1 M NaOH after 24 hr by gas chromatographic analysis; type: physicochemical; in short: as §1
[3] = Induction of HNO release per mol of compound in 0.6 mL MeOH, 0.2 mL of 1 M NaOH and 100 mM glutathione after 2 hr by gas chromatographic analysis; type: physicochemical
In short: (§2)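 Compound 50 mM in MeOH-based solvent containing 100 mM glutathione and 250 mM NaOH (25 mM NaOH for some compounds); headspace N2O sampled at 2 and 24 h by GC with thermal conductivity detection. % HNO from 2 mol HNO per mol N2O; mean of three.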

[4] = Induction of HNO release per mol of compound in 0.6 mL MeOH, 0.2 mL of 1 M NaOH and 100 mM glutathione after 24 hr by gas chromatographic analysis; type: physicochemical; in short: as §2
[5] = biological target: T1, Prostaglandin G/H synthase 1 (Ovis aries, UniProt P05979); assay: Inhibition of ovine COX-1
T1 sequence (P05979 whole entry): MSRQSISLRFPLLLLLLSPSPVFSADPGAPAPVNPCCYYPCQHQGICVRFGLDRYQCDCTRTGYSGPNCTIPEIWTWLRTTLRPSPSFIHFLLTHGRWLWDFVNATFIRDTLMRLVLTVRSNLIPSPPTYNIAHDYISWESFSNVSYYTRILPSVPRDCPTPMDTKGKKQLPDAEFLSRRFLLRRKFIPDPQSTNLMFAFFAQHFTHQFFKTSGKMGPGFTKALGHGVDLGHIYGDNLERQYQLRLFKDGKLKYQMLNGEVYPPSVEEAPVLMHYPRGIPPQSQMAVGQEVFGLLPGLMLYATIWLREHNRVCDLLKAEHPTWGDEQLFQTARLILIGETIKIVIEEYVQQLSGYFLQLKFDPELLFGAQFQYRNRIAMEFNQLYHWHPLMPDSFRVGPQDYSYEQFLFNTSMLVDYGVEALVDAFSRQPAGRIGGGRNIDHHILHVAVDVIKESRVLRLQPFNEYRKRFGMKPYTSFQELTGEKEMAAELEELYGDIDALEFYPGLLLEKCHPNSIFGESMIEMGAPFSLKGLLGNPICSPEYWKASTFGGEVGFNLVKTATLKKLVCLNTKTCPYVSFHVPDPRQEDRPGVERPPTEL

[6] = test system: Rattus norvegicus; assay: Antiinflammatory activity in po dosed Sprague-Dawley rat assessed as inhibition of carrageenam-induced paw edema administered 1 hr before carrageenan challenge measured after 3 hrs by Plethysmometer; type: functional; settings: read-out: ID50 (the source's name)
In short: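 Male Sprague-Dawley rats (160-180 g), three per group; compounds suspended in water with 1% methyl cellulose given orally at no fewer than three doses (2.8-112 mg/kg range) 1 h before subplantar injection of 0.05 mL 1% carrageenan in 0.9% NaCl into right hind paw. Vehicle-only controls. Paw volume measured by plethysmometer at 0 and 3 h; ID50 from dose-response curve.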

[7] = test system: Rattus norvegicus; assay: Ulcerogenic activity in 12 fasting Sprague-Dawley rat assessed as ulcer index at 80 umol/kg, po measured after 6 hrs by magnifier lenses; type: toxicity, organism-based; settings: in vivo
In short: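 Rats fasted (water allowed) 12 h, then given 80 μmol/kg orally suspended in 1.7 mL 1% methylcellulose; vehicle controls. After 6 h, CO2 euthanasia; stomachs opened along greater curvature, rinsed, ulcers counted and measured with magnifier lenses. UI = summed ulcer length (mm) per stomach averaged over n = 3 per group.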

[8] = Chemical stability of the compound in phosphate buffered saline of pH 7.4 assessed as NO release at 50 uM after 1.5 hr by Griess assay; settings: buffer, pH 7.4, 1.5 h
[9] = Induction of HNO release per mol of compound in 0.6 mL MeOH and 0.2 mL of 700 mM Tris buffer solution after 2 hr by gas chromatographic analysis
[10] = Induction of HNO release per mol of compound in 0.6 mL MeOH and 0.2 mL of 700 mM Tris buffer solution after 24 hr by gas chromatographic analysis
[11] = Chemical stability of the compound in phosphate buffered containg rat serum of pH 7.4 assessed as NO release at 50 uM after 1.5 hr by Griess assay; settings: pH 7.4, 1.5 h
[12] = test system: Rattus norvegicus; assay: Antiinflammatory activity in Sprague-Dawley rat assessed as inhibition of carrageenam-induced paw edema at 100 mg/kg, po administered 1 hr before carrageenan challenge measured after 3 hrs by Plethysmometer; type: functional
In short: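 Male Sprague-Dawley rats (160-180 g), three per group, received the test compound orally as a suspension in water with 1% methyl cellulose. One hour later, 0.05 mL of 1% carrageenan in 0.9% NaCl was injected subcutaneously into the right hind paw plantar skin. Controls received vehicle alone. Paw volume was read at 0 and 3 h, and % inhibition was reported with SEM (n = 3).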

[13] = test system: Rattus norvegicus; assay: Antiinflammatory activity in Sprague-Dawley rat assessed as inhibition of carrageenam-induced paw edema at 327 umol/kg, po administered 1 hr before carrageenan challenge measured after 3 hrs by Plethysmometer; type: functional
In short: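 Male Sprague-Dawley rats (160-180 g), three per group. Test agent was suspended in water with 1% methylcellulose and given orally 1 h before 0.05 mL 1% carrageenan in 0.9% NaCl was injected subcutaneously under the plantar skin of the right hind paw. Controls received vehicle only. Paw volume was measured at 0 and 3 h by plethysmometer. Result is % inhibition of inflammation, n = 3, with SEM.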

Row | SMILES | Activity [1] [%] | Activity [2] [%] | Activity [3] [%] | Activity [4] [%] | IC50 [5] [µM] | ED50 [6] [µmol/kg] | UI [7] | Activity [8] [%] | Activity [9] [%] | Activity [10] [%] | Activity [11] [%] | inhibition in vivo at 100 mg/kg [12] [%] | inhibition in vivo at 327 µmol/kg [13] [%]
1 | COc1ccc2c(c1)c(CC(=O)OCCS(=O)(=O)NO)c(C)n2C(=O)c1ccc(Cl)cc1 | 20 | 1 | 1 | 1 | 77.7 | 19.1 | 0 | 44.5 | 0 | 0 | 3.2 |  | 
2 | COc1ccc2cc([C@H](C)C(=O)OCCS(=O)(=O)NO)ccc2c1 | 24 | 23 | 2 | 4 | 4.5 | 11.8 |  | 52.9 | 0 | 0 | 1.3 |  | 
3 | O=C(Cc1ccccc1)OCCS(=O)(=O)NO | 23 | 21 | 0 | 7 | > 100 |  |  | 54.3 | 0 | 0 | 4.8 | 12.4 | 
4 | CC(C)Cc1ccc(C(C)C(=O)OCCS(=O)(=O)NO)cc1 (configuration not stated) | 25 | 24 | 0 | 7 | 1.1 |  |  | 46.3 | 0 | 0 | 2.1 |  | 79.5
5 | CONS(=O)(=O)CCOC(=O)C(C)c1ccc(CC(C)C)cc1 (configuration not stated) | 0 | 0 | 0 | 0 | 14.6 |  |  | 4.3 | 0 | 0 | 0.9 |  | 78.9
6 | CCS(=O)(=O)NO [ETHANESULFONYLHYDROXAMIC ACID] | 24 | 7 | 0 | 0 | > 100 |  |  | 54.5 | 0 | 0 | 1.4 |  | 
7 | COc1ccc2c(c1)c(CC(=O)O)c(C)n2C(=O)c1ccc(Cl)cc1 [INDOMETHACIN] |  |  |  |  |  |  | 64.5 |  |  |  |  |  | 
8 | COc1ccc2cc([C@H](C)C(=O)O)ccc2c1 [NAPROXEN] |  |  |  |  |  | 29.7 |  |  |  |  |  |  | 

— ChEMBL document CHEMBL1687885, “Ethanesulfohydroxamic acid ester prodrugs of nonsteroidal anti-inflammatory drugs (NSAIDs): synthesis, nitric oxide and nitroxyl release, cyclooxygenase inhibition, anti-inflammatory, and ulcerogenicity index studies” (J Med Chem, 2011)
